Data taken from ChEMBL document CHEMBL4041512, “Rational design of nitrofuran derivatives: Synthesis and valuation as inhibitors of Trypanosoma cruzi trypanothione reductase” (Eur J Med Chem, 2017).
Activity calls are given as the source filed them. The calls are words filed in the database; no cut-off is given here.

What was measured:
[1] = test system: HeLa; assay: Cytotoxicity against human HeLa cells measured after 24 hrs by crystal violet staining based assay; format: cell-based
Method in brief: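 HeLa cells seeded at 2.5 x 10⁴ cells/well in DMEM with 2% FBS, 24 h at 37°C, 5% CO₂. Medium replaced with compound, eight serial dilutions in duplicate, 24 h at 37°C. Cells fixed and stained with 0.75% crystal violet in 40% methanol for 10 min. Dye dissolved in 20% acetic acid and read at 540 nm, triplicate means. Untreated cells are the negative control.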

[2] = test system: Trypanosoma cruzi; assay: Anti-parasitic activity against Trypanosoma cruzi Dm28c epimastigotes in logarithmic phase measured after 24 to 48 hrs by resazurin assay; format: functional
Method in brief: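 Log-phase Dm28c epimastigotes at 1x10⁶ cells/ml in PBS plus 2% (w/v) glucose. Derivatives added at 0.1-100 µM final. Incubation 24-48 h, then viability read by resazurin. DMSO-only wells serve as negative control. Resazurin is also run with compound but no parasites. IC50 is the mean of at least three independent experiments, reproducible within ±10%.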

[3] = biological target: Trypanothione reductase (Trypanosoma cruzi, UniProt P28593); assay: Uncompetitive inhibition of Trypanosoma cruzi trypanothione reductase using […] as substrate at pH 7.5 in presence of NADPH by photometric method
Method in brief: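 Reactions started with NADPH; compound-free reactions serve as control. Initial rates were plotted against TS₂ concentration and Ki was taken as the mean of at least three independent data sets, within ±10%.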

[4] = Selectivity index, ratio of EC50 for cytotoxicity against human HeLa cells to IC50 for anti-parasitic activity against Trypanosoma cruzi Dm28c epimastigotes; format: toxicity, cell-based; conditions: read-out: Selectivity Index
Method in brief: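 HeLa crystal violet EC50 (24 h) divided by epimastigote IC50 (resazurin, 48 h growth).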

[5] = test system: Trypanosoma cruzi; assay: Anti-parasitic activity against Trypanosoma cruzi Dm28c epimastigotes in logarithmic phase assessed as morphological changes at 30 uM measured after 48 hrs by resazurin assay; format: functional
[6] = biological target: Trypanothione reductase (Trypanosoma cruzi) (UniProt P28593); assay: Inhibition of Trypanosoma cruzi trypanothione reductase at 100 uM using […] as substrate at pH 7.5 in presence of NADPH by photometric method; conditions: TDE = time-dependent effect
[7] = test system: Trypanosoma cruzi; assay: Potency index, ratio of nifurtimox IC50 to test compound IC50 for Trypanosoma cruzi Dm28c epimastigotes in logarithmic phase; format: functional

Trypanothione reductase, sequence (P28593 whole entry): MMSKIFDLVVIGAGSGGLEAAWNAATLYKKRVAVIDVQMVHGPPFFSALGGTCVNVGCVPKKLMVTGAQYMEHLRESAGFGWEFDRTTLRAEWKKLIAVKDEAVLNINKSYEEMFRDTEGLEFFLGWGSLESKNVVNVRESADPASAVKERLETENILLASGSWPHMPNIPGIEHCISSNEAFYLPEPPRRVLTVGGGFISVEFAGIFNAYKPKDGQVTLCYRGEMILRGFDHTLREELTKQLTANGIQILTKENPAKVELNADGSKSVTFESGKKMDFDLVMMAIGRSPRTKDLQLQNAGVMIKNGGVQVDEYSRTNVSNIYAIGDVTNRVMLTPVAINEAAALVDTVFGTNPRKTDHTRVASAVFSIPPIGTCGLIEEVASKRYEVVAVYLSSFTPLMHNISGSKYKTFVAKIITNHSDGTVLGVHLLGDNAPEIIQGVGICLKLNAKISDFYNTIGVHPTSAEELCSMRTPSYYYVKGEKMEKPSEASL
Trypanothione reductase (Trypanosoma cruzi), sequence (P28593 whole entry, looked up): as the sequence (P28593 whole entry) above

| Compound | IC50 [2] | Ki [3] | inhibition [6] | EC50 [1] | selectivity ratio [4] | Activity [5] | Ratio IC50 [7] |
| --- | --- | --- | --- | --- | --- | --- | --- |
| O=C(O)c1ccc([N+](=O)[O-])o1 |  |  | Tde |  |  | inactive |  |
| CCCN(CCC)C(=O)c1ccc([N+](=O)[O-])o1 | 19.6 µM | 183 µM |  |  |  |  |  |
| O=C(c1ccc([N+](=O)[O-])o1)N(Cc1ccccc1)Cc1ccccc1 | 1.1 µM | 68 µM | Tde | 78 µM | 70.1 |  | 4 |
| CC1CS(=O)(=O)CCN1/N=C/c1ccc([N+](=O)[O-])o1 (configuration not stated) [NIFURTIMOX] | 4 µM | 245 µM |  | 272 µM | 68 |  |  |
| O=C(c1ccc([N+](=O)[O-])o1)N1CCCC1 | 64 µM | 187 µM |  |  |  |  |  |
| O=C(NCc1ccccc1)c1ccc([N+](=O)[O-])o1 | 15 µM | 61 µM | Tde | 123 µM | 8.2 |  |  |
| O=C(c1ccc([N+](=O)[O-])o1)N1CCCCC1 | 103 µM | 282 µM |  |  |  |  |  |

The next lines start with results.

| IC50 [2] | Ki [3] | inhibition [6] | Compound | EC50 [1] | selectivity ratio [4] | Activity [5] | Ratio IC50 [7] |
| --- | --- | --- | --- | --- | --- | --- | --- |
| 26 µM | 315 µM |  | CCCCNC(=O)c1ccc([N+](=O)[O-])o1 | 152 µM | 5.8 |  |  |
| 35 µM | 313 µM |  | CC(C)(C)NC(=O)c1ccc([N+](=O)[O-])o1 |  |  |  |  |
| 18 µM | 414 µM |  | CC(C)NC(=O)c1ccc([N+](=O)[O-])o1 | 211 µM | 11.7 |  |  |
| 36 µM | 136 µM |  | CN(C)CCNC(=O)c1ccc([N+](=O)[O-])o1 |  |  |  |  |
| 17 µM | 336 µM |  | CCCNC(=O)c1ccc([N+](=O)[O-])o1 | 150 µM | 8.8 |  |  |
| 19 µM | 118 µM | Tde | CN(C)CCCNC(=O)c1ccc([N+](=O)[O-])o1 | 74 µM | 3.9 |  |  |
| 23 µM | 1180 µM |  | CCC(C)NC(=O)c1ccc([N+](=O)[O-])o1 (configuration not stated) | 165 µM | 7.2 |  |  |
| 25 µM | 128 µM |  | CCN(CC)CCCNC(=O)c1ccc([N+](=O)[O-])o1 | 100 µM | 4 |  |  |
